Calls of active or inactive are those of the source. No cut-off for these calls is given here.
Key:
Assay type in all cases: functional
HCT-116 = experiment: Antiproliferative activity against human HCT-116 cells assessed as growth inhibition at 10 uM relative to control
Method in brief: (§1)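 Single-dose screen run by the US National Cancer Institute across its 60-human tumour cell line panel. Each compound was tested at one concentration. Percent growth inhibition was recorded for each cell line.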

SW-620 = experiment: Antiproliferative activity against human SW-620 cells assessed as growth inhibition at 10 uM relative to control; conditions: read-out: GI
Method in brief: (§2)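 NCI 60 human tumour cell line panel screen. Compounds tested at a single dose and growth inhibition (%) determined for each line.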

NCI-H322M = experiment: Antiproliferative activity against human NCI-H322M cells assessed as growth inhibition at 10 uM relative to control; conditions: read-out: GI; method in brief: as §1
DU-145 = experiment: Antiproliferative activity against human DU-145 cells assessed as growth inhibition at 10 uM relative to control; conditions: read-out: GI; method in brief: as §1
Hs-578T = experiment: Antiproliferative activity against human Hs-578T cells assessed as growth inhibition at 10 uM relative to control; conditions: read-out: GI; method in brief: as §1
SNB-75 = experiment: Antiproliferative activity against human SNB-75 cells assessed as growth inhibition at 10 uM relative to control; conditions: read-out: GI; method in brief: as §2
LOX IMVI = experiment: Antiproliferative activity against human LOX IMVI cells assessed as growth inhibition at 10 uM relative to control; conditions: read-out: GI; method in brief: as §1
UO-31 = experiment: Antiproliferative activity against human UO-31 cells assessed as growth inhibition at 10 uM relative to control; conditions: read-out: GI; method in brief: as §2
M14 = experiment: Antiproliferative activity against human M14 cells assessed as growth inhibition at 10 uM relative to control; conditions: read-out: GI; method in brief: as §1
UACC-257 = experiment: Antiproliferative activity against human UACC-257 cells assessed as growth inhibition at 10 uM relative to control; conditions: read-out: GI; method in brief: as §2
Leukemia cell = experiment: Antiproliferative activity against human leukemia cells
SN12C = experiment: Antiproliferative activity against human SN12C cells assessed as growth inhibition at 10 uM relative to control; conditions: read-out: GI; method in brief: as §2
[1] = Antiproliferative activity against human Melanoma cells; conditions: Melanoma cell line
SK-MEL-5 = experiment: Antiproliferative activity against human SK-MEL-5 cells assessed as growth inhibition at 10 uM relative to control; conditions: read-out: GI; method in brief: as §2
HCC 2998 = experiment: Antiproliferative activity against human HCC 2998 cells assessed as growth inhibition at 10 uM relative to control; conditions: read-out: GI; method in brief: as §1
TK-10 = experiment: Antiproliferative activity against human TK-10 cells assessed as growth inhibition at 10 uM relative to control; conditions: read-out: GI; method in brief: as §2
MOLT-4 = experiment: Antiproliferative activity against human MOLT-4 cells assessed as growth inhibition at 10 uM relative to control; conditions: read-out: GI; method in brief: as §1
NCI-H23 = experiment: Antiproliferative activity against human NCI-H23 cells assessed as growth inhibition at 10 uM relative to control; conditions: read-out: GI; method in brief: as §1
ACHN = experiment: Antiproliferative activity against human ACHN cells assessed as growth inhibition at 10 uM relative to control; conditions: read-out: GI; method in brief: as §1
IGROV-1 = experiment: Antiproliferative activity against human IGROV-1 cells assessed as growth inhibition at 10 uM relative to control; conditions: read-out: GI; method in brief: as §1
SK-OV-3 = experiment: Antiproliferative activity against human SK-OV-3 cells assessed as growth inhibition at 10 uM relative to control; conditions: read-out: GI; method in brief: as §2
[2] = Antiproliferative activity against human ovarian cancer cells; conditions: Ovarian cancer cell line
SF-539 = experiment: Antiproliferative activity against human SF-539 cells assessed as growth inhibition at 10 uM relative to control; conditions: read-out: GI; method in brief: as §1
SNB-19 = experiment: Antiproliferative activity against human SNB-19 cells assessed as growth inhibition at 10 uM relative to control; conditions: read-out: GI; method in brief: as §2
[3] = Antiproliferative activity against human CNS cancer cells; conditions: CNS cell
NCI-H522 = experiment: Antiproliferative activity against human NCI-H522 cells assessed as growth inhibition at 10 uM relative to control; conditions: read-out: GI; method in brief: as §1
COLO 205 = experiment: Antiproliferative activity against human COLO 205 cells assessed as growth inhibition at 10 uM relative to control; conditions: read-out: GI; method in brief: as §1
MDA-MB-435 = experiment: Antiproliferative activity against human MDA-MB-435 cells assessed as growth inhibition at 10 uM relative to control; conditions: read-out: GI; method in brief: as §1
UACC-62 = experiment: Antiproliferative activity against human UACC-62 cells assessed as growth inhibition at 10 uM relative to control; conditions: read-out: GI; method in brief: as §2
SF-295 = experiment: Antiproliferative activity against human SF-295 cells assessed as growth inhibition at 10 uM relative to control; conditions: read-out: GI; method in brief: as §1
NCI/ADR-RES = experiment: Antiproliferative activity against human NCI/ADR-RES cells assessed as growth inhibition at 10 uM relative to control; conditions: read-out: GI; method in brief: as §1
HT-29 = experiment: Antiproliferative activity against human HT29 cells assessed as growth inhibition at 10 uM relative to control; conditions: read-out: GI; method in brief: as §1
PC-3 = experiment: Antiproliferative activity against human PC-3 cells assessed as growth inhibition at 10 uM relative to control; conditions: read-out: GI; method in brief: as §1
Malme-3M = experiment: Antiproliferative activity against human Malme-3M cells assessed as growth inhibition at 10 uM relative to control; conditions: read-out: GI; method in brief: as §1
CAKI-1 = experiment: Antiproliferative activity against human CAKI-1 cells assessed as growth inhibition at 10 uM relative to control; conditions: read-out: GI; method in brief: as §1
SK-MEL-28 = experiment: Antiproliferative activity against human SK-MEL-28 cells assessed as growth inhibition at 10 uM relative to control; conditions: read-out: GI; method in brief: as §2
786-0 = experiment: Antiproliferative activity against human 786-0 cells assessed as growth inhibition at 10 uM relative to control; conditions: read-out: GI; method in brief: as §1
[4] = Antiproliferative activity against human Non-small cell lung cancer cells; conditions: Non-small cell lung cancer cell line
T47D = experiment: Antiproliferative activity against human T47D cells assessed as growth inhibition at 10 uM relative to control; conditions: read-out: GI; method in brief: as §2
K562 = experiment: Antiproliferative activity against human K562 cells assessed as growth inhibition at 10 uM relative to control; conditions: read-out: GI; method in brief: as §1
MDA-MB-468 = experiment: Antiproliferative activity against human MDA-MB-468 cells assessed as growth inhibition at 10 uM relative to control; conditions: read-out: GI; method in brief: as §1
[5] = Antiproliferative activity against human prostate cancer cells; conditions: Prostate tumor cell line
SR = experiment: Antiproliferative activity against human SR cells assessed as growth inhibition at 10 uM relative to control; conditions: read-out: GI; method in brief: as §2
HCT-15 = experiment: Antiproliferative activity against human HCT-15 cells assessed as growth inhibition at 10 uM relative to control; conditions: read-out: GI; method in brief: as §1
NCI-H460 = experiment: Antiproliferative activity against human NCI-H460 cells assessed as growth inhibition at 10 uM relative to control; conditions: read-out: GI; method in brief: as §1
KM12 = experiment: Antiproliferative activity against human KM12 cells assessed as growth inhibition at 10 uM relative to control; conditions: read-out: GI; method in brief: as §1
OVCAR-3 = experiment: Antiproliferative activity against human OVCAR-3 cells assessed as growth inhibition at 10 uM relative to control; conditions: read-out: GI; method in brief: as §1
[6] = read-out: LC50 (the source's name)

## C/C(=C(/c1ccccc1)c1ccc(OCC(O)CNCCN2CCOCC2)cc1)c1ccccc1 (centres undefined)
HCT-116
  growth inhibition (GI): inactive
SW-620
  inhibition of growth at 10 µM: 51%
NCI-H322M
  inhibition of growth at 10 µM: 27.3%
DU-145
  inhibition of growth at 10 µM: 32.2%
Hs-578T
  inhibition of growth at 10 µM: 29.5%
SNB-75
  inhibition of growth at 10 µM: 34.2%
LOX IMVI
  inhibition of growth at 10 µM: 81.3%
UO-31
  inhibition of growth at 10 µM: 30.8%
M14
  inhibition of growth at 10 µM: 7.31%
UACC-257
  inhibition of growth at 10 µM: -27.5%
Leukemia cell
  GI50: 2.19 µM
  LC50 (concentration killing 50% of cells): 23.9 µM
  TGI: 5.8 µM
SN12C
  inhibition of growth at 10 µM: 23.9%
[1]
  GI50: 1.87 µM
  LC50: 8.55 µM
  TGI: 3.74 µM
SK-MEL-5
  inhibition of growth at 10 µM: 71%
HCC 2998
  inhibition of growth at 10 µM: -59.6%
TK-10
  inhibition of growth at 10 µM: 26.5%
MOLT-4
  inhibition of growth at 10 µM: 59%
NCI-H23
  inhibition of growth at 10 µM: 16.8%
ACHN
  inhibition of growth at 10 µM: 18.6%
IGROV-1
  inhibition of growth at 10 µM: 36.6%
SK-OV-3
  inhibition of growth at 10 µM: 4.57%
[2]
  GI50: 5.2 µM
  TGI: 16.3 µM
[2]; [6]
  CC50: 45.8 µM
SF-539
  inhibition of growth at 10 µM: 27.2%
SNB-19
  inhibition of growth at 10 µM: 8.8%
[3]
  GI50: 2.81 µM
  TGI: 9.9 µM
[3]; [6]
  CC50: 25.2 µM
NCI-H522
  inhibition of growth at 10 µM: 55.5%
COLO 205
  inhibition of growth at 10 µM: -64.5%
MDA-MB-435
  inhibition of growth at 10 µM: -63.8%
UACC-62
  inhibition of growth at 10 µM: 37.3%
SF-295
  inhibition of growth at 10 µM: 28.8%
NCI/ADR-RES
  inhibition of growth at 10 µM: 19.8%
HT-29
  inhibition of growth at 10 µM: 96.8%
PC-3
  inhibition of growth at 10 µM: 34.5%
Malme-3M
  inhibition of growth at 10 µM: -71.7%
CAKI-1
  inhibition of growth at 10 µM: 32.1%
SK-MEL-28
  inhibition of growth at 10 µM: -86.2%
786-0
  inhibition of growth at 10 µM: 2.44%
[4]
  GI50: 4.19 µM
  TGI: 12.2 µM
[4]; [6]
  CC50: 36.3 µM
T47D
  inhibition of growth at 10 µM: 10.7%
K562
  inhibition of growth at 10 µM: 97.6%
MDA-MB-468
  inhibition of growth at 10 µM: 46.9%
[5]
  GI50: 3.57 µM
  TGI: 13 µM
[5]; [6]
  CC50: 38.5 µM
SR
  inhibition of growth at 10 µM: 99.3%
HCT-15
  inhibition of growth at 10 µM: 95.5%
NCI-H460
  inhibition of growth at 10 µM: 82.4%
KM12
  inhibition of growth at 10 µM: 45.7%
OVCAR-3
  inhibition of growth at 10 µM: 22.1%
